Measurements: ChEMBL document CHEMBL1122757, “Angiotensin II: dependence of hormone affinity on the electronegativity of a single side chain” (1984)
Square brackets hold non-standard residues; d marks the D form. Peptide text beside a SMILES is read from it. Sar = CNCC(=O)O

Key:
[1] = target: T1, Type-1 angiotensin II receptor (Bos taurus) (UniProt P25104); assay: Displacement of [3H]AT from angiotensin II receptor in bovine adrenocortical membranes; assay type: cell membranes
T1 sequence (whole entry): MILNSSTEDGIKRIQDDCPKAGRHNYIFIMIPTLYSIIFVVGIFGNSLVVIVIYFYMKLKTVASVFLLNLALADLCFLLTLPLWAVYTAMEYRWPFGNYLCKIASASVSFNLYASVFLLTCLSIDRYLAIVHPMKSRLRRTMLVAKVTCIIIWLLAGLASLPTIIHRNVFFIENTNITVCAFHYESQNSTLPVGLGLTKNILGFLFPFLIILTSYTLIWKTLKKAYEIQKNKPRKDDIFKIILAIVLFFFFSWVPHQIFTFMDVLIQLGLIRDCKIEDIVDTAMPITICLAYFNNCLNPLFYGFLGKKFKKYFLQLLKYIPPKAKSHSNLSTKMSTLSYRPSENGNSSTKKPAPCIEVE
Outline: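 Bovine adrenal glands taken fresh at slaughter, kept in ice-cold saline and dissected; purified adrenal microsomal membranes (~50-100 μg protein) in 100 μL assay buffer with [Sar1,(3',5'-3H2-4'-NH2)Phe4]AT at 5 × 10^-9 M. Competitor 10^-9 to 10^-4 M. Triplicate, 20 °C, 15 min. Filtration on nitrocellulose, scintillation counting. Nonspecific binding with 10^-4 M unlabeled AT. Specific binding as B/BO. At least nine independent experiments; RA given relative to standard.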

Oryctolagus cuniculus [2] = species: Oryctolagus cuniculus; assay: In vitro biological activity on rabbit aorta strip.; assay type: functional
Outline: (§1)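 Isolated rabbit aorta strips under 2 g tension, adjusted during a 60–90-min equilibration, with bath fluid changed every 10–15 min. Peptides added to the tissue bath, concentrations stated as final bath concentrations. Contractile responses recorded with force-displacement transducers.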

Rattus norvegicus [3] = assay: In vivo biological activity on the blood pressure of the anesthetized rat.; assay type: functional
Rattus norvegicus [4] = assay: In vivo biological activity on the blood pressure of the anesthetized rat; assay type: functional
Oryctolagus cuniculus [5] = species: Oryctolagus cuniculus; assay: In vitro biological activity on rabbit aorta strip; assay type: functional; outline: as §1

SMILES	Activity [1] [%]	Activity (Oryctolagus cuniculus [2]) [%]	Activity (Rattus norvegicus [3]) [%]	also measured
CNCC(=O)N[C@@H](CCCN=C(N)N)C(=O)N[C@H](C(=O)N[C@@H](Cc1ccc(S(N)(=O)=O)cc1)C(=O)N[C@H](C(=O)N[C@@H](Cc1c[nH]cn1)C(=O)N1CCC[C@@H]1C(=O)N[C@@H](Cc1ccccc1)C(=O)O)C(C)C)C(C)C	3.8	–	–	–
CNCC(=O)N[C@@H](CCCN=C(N)N)C(=O)N[C@H](C(=O)N[C@@H](Cc1ccc(O)c(N=[N+]=[N-])c1)C(=O)N[C@H](C(=O)N[C@@H](Cc1c[nH]cn1)C(=O)N1CCC[C@H]1C(=O)N[C@@H](Cc1ccccc1)C(=O)O)C(C)C)C(C)C	–	63	63	–
CNCC(=O)N[C@@H](CCCN=C(N)N)C(=O)N[C@H](C(=O)N[C@@H](Cc1ccc(O)c(Cl)c1)C(=O)N[C@H](C(=O)N[C@@H](Cc1c[nH]cn1)C(=O)N1CCC[C@H]1C(=O)N[C@@H](Cc1ccccc1)C(=O)O)C(C)C)C(C)C	–	103	82	–
CNCC(=O)N[C@@H](CCCN=C(N)N)C(=O)N[C@H](C(=O)N[C@@H](Cc1ccc(S(=O)(=O)O)cc1)C(=O)N[C@H](C(=O)N[C@@H](Cc1c[nH]cn1)C(=O)N1CCC[C@@H]1C(=O)N[C@@H](Cc1ccccc1)C(=O)O)C(C)C)C(C)C	0	–	–	–
CNCC(=O)N[C@@H](CCCN=C(N)N)C(=O)N[C@H](C(=O)N[C@@H](Cc1cc([N+](=O)[O-])c(O)c([N+](=O)[O-])c1)C(=O)N[C@H](C(=O)N[C@@H](Cc1c[nH]cn1)C(=O)N1CCC[C@@H]1C(=O)N[C@@H](Cc1ccccc1)C(=O)O)C(C)C)C(C)C	1.5	–	–	–
CNCC(=O)N[C@@H](CCCN=C(N)N)C(=O)N[C@H](C(=O)N[C@@H](Cc1ccc(O)c(N)c1)C(=O)N[C@H](C(=O)N[C@@H](Cc1c[nH]cn1)C(=O)N1CCC[C@H]1C(=O)N[C@@H](Cc1ccccc1)C(=O)O)C(C)C)C(C)C	–	120	184	–
CNCC(=O)N[C@@H](CCCN=C(N)N)C(=O)N[C@H](C(=O)N[C@@H](Cc1ccc(S)cc1)C(=O)N[C@H](C(=O)N[C@@H](Cc1c[nH]cn1)C(=O)N1CCC[C@H]1C(=O)N[C@@H](Cc1ccccc1)C(=O)O)C(C)C)C(C)C	–	0.9	–	–
CNCC(=O)N[C@@H](CCCN=C(N)N)C(=O)N[C@H](C(=O)N[C@@H](Cc1ccc([N+](=O)[O-])cc1)C(=O)N[C@H](C(=O)N[C@@H](Cc1c[nH]cn1)C(=O)N1CCC[C@H]1C(=O)N[C@@H](Cc1ccccc1)C(=O)O)C(C)C)C(C)C	–	0	0.2	–
CNCC(=O)N[C@@H](CCCN=C(N)N)C(=O)N[C@H](C(=O)N[C@@H](Cc1cc(I)c(N)c(I)c1)C(=O)N[C@H](C(=O)N[C@@H](Cc1c[nH]cn1)C(=O)N1CCC[C@H]1C(=O)N[C@@H](Cc1ccccc1)C(=O)O)C(C)C)C(C)C	–	2.7	5.3	–
CNCC(=O)N[C@@H](CCCN=C(N)N)C(=O)N[C@H](C(=O)N[C@@H](Cc1ccc(N=[N+]=[N-])cc1)C(=O)N[C@H](C(=O)N[C@@H](Cc1c[nH]cn1)C(=O)N1CCC[C@@H]1C(=O)N[C@@H](Cc1ccccc1)C(=O)O)C(C)C)C(C)C	2.6	–	–	–
CNCC(=O)N[C@@H](CCCN=C(N)N)C(=O)N[C@H](C(=O)N[C@@H](Cc1ccccc1)C(=O)N[C@H](C(=O)N[C@@H](Cc1c[nH]cn1)C(=O)N1CCC[C@H]1C(=O)N[C@@H](Cc1ccccc1)C(=O)O)C(C)C)C(C)C	–	–	–	Activity (Rattus norvegicus [4]): 8.1%; Activity (Oryctolagus cuniculus [5]): 9.8%
CNCC(=O)N[C@@H](CCCN=C(N)N)C(=O)N[C@H](C(=O)N[C@@H](Cc1cc(Cl)c(O)c(Cl)c1)C(=O)N[C@H](C(=O)N[C@@H](Cc1c[nH]cn1)C(=O)N1CCC[C@H]1C(=O)N[C@@H](Cc1ccccc1)C(=O)O)C(C)C)C(C)C	–	22	19	–
CNCC(=O)N[C@@H](CCCN=C(N)N)C(=O)N[C@H](C(=O)N[C@@H](Cc1ccc(S(=O)(=O)O)cc1)C(=O)N[C@H](C(=O)N[C@@H](Cc1c[nH]cn1)C(=O)N1CCC[C@H]1C(=O)N[C@@H](Cc1ccccc1)C(=O)O)C(C)C)C(C)C	–	0	0	–
CNCC(=O)N[C@@H](CCCN=C(N)N)C(=O)N[C@H](C(=O)N[C@@H](Cc1ccc(N=[N+]=[N-])cc1)C(=O)N[C@H](C(=O)N[C@@H](Cc1c[nH]cn1)C(=O)N1CCC[C@H]1C(=O)N[C@@H](Cc1ccccc1)C(=O)O)C(C)C)C(C)C	–	0.3	–	–
CNCC(=O)N[C@@H](CCCN=C(N)N)C(=O)N[C@H](C(=O)N[C@@H](Cc1ccc(N)cc1)C(=O)N[C@H](C(=O)N[C@@H](Cc1c[nH]cn1)C(=O)N1CCC[C@H]1C(=O)N[C@@H](Cc1ccccc1)C(=O)O)C(C)C)C(C)C	–	15	14	–
CNCC(=O)N[C@@H](CCCN=C(N)N)C(=O)N[C@H](C(=O)N[C@@H](Cc1ccc(O)c([N+](=O)[O-])c1)C(=O)N[C@H](C(=O)N[C@@H](Cc1c[nH]cn1)C(=O)N1CCC[C@H]1C(=O)N[C@@H](Cc1ccccc1)C(=O)O)C(C)C)C(C)C	–	38	16	–
CNCC(=O)N[C@@H](CCCN=C(N)N)C(=O)N[C@H](C(=O)N[C@@H](Cc1cc([N+](=O)[O-])c(O)c([N+](=O)[O-])c1)C(=O)N[C@H](C(=O)N[C@@H](Cc1c[nH]cn1)C(=O)N1CCC[C@H]1C(=O)N[C@@H](Cc1ccccc1)C(=O)O)C(C)C)C(C)C	–	7.8	0.5	–
CNCC(=O)N[C@@H](CCCN=C(N)N)C(=O)N[C@H](C(=O)N[C@@H](Cc1ccc(S(N)(=O)=O)cc1)C(=O)N[C@H](C(=O)N[C@@H](Cc1c[nH]cn1)C(=O)N1CCC[C@H]1C(=O)N[C@@H](Cc1ccccc1)C(=O)O)C(C)C)C(C)C	–	3.2	0.9	–
CNCC(=O)N[C@@H](CCCN=C(N)N)C(=O)N[C@H](C(=O)N[C@@H](Cc1ccc([N+](=O)[O-])cc1)C(=O)N[C@H](C(=O)N[C@@H](Cc1c[nH]cn1)C(=O)N1CCC[C@@H]1C(=O)N[C@@H](Cc1ccccc1)C(=O)O)C(C)C)C(C)C	1.5	–	–	–
CNCC(=O)N[C@@H](CCCN=C(N)N)C(=O)N[C@H](C(=O)N[C@@H](Cc1ccc(O)cc1)C(=O)N[C@H](C(=O)N[C@@H](Cc1c[nH]cn1)C(=O)N1CCC[C@H]1C(=O)N[C@@H](Cc1ccccc1)C(=O)O)C(C)C)C(C)C (H-[Sar]RVYVHPF-OH)	–	100	100	–
CNCC(=O)N[C@@H](CCCN=C(N)N)C(=O)N[C@H](C(=O)N[C@@H](Cc1ccc(O)c(N=[N+]=[N-])c1)C(=O)N[C@H](C(=O)N[C@@H](Cc1c[nH]cn1)C(=O)N1CCC[C@@H]1C(=O)N[C@@H](Cc1ccccc1)C(=O)O)C(C)C)C(C)C	61	–	–	–

Further lines, with some results ahead:

Activity [1] [%]	SMILES	Activity (Oryctolagus cuniculus [2]) [%]	Activity (Rattus norvegicus [3]) [%]	also measured
75	CNCC(=O)N[C@@H](CCCN=C(N)N)C(=O)N[C@H](C(=O)N[C@@H](Cc1ccc(O)c([N+](=O)[O-])c1)C(=O)N[C@H](C(=O)N[C@@H](Cc1c[nH]cn1)C(=O)N1CCC[C@@H]1C(=O)N[C@@H](Cc1ccccc1)C(=O)O)C(C)C)C(C)C	–	–	–
132	CNCC(=O)N[C@@H](CCCN=C(N)N)C(=O)N[C@H](C(=O)N[C@@H](Cc1ccc(O)c(N)c1)C(=O)N[C@H](C(=O)N[C@@H](Cc1c[nH]cn1)C(=O)N1CCC[C@@H]1C(=O)N[C@@H](Cc1ccccc1)C(=O)O)C(C)C)C(C)C	–	–	–
28	CNCC(=O)N[C@@H](CCCN=C(N)N)C(=O)N[C@H](C(=O)N[C@@H](Cc1cc(Cl)c(O)c(Cl)c1)C(=O)N[C@H](C(=O)N[C@@H](Cc1c[nH]cn1)C(=O)N1CCC[C@@H]1C(=O)N[C@@H](Cc1ccccc1)C(=O)O)C(C)C)C(C)C	–	–	–
87	CNCC(=O)N[C@@H](CCCN=C(N)N)C(=O)N[C@H](C(=O)N[C@@H](Cc1ccc(O)c(Cl)c1)C(=O)N[C@H](C(=O)N[C@@H](Cc1c[nH]cn1)C(=O)N1CCC[C@@H]1C(=O)N[C@@H](Cc1ccccc1)C(=O)O)C(C)C)C(C)C	–	–	–
28	CNCC(=O)N[C@@H](CCCN=C(N)N)C(=O)N[C@H](C(=O)N[C@@H](Cc1ccc(N)cc1)C(=O)N[C@H](C(=O)N[C@@H](Cc1c[nH]cn1)C(=O)N1CCC[C@@H]1C(=O)N[C@@H](Cc1ccccc1)C(=O)O)C(C)C)C(C)C	–	–	–
100	CNCC(=O)N[C@@H](CCCN=C(N)N)C(=O)N[C@H](C(=O)N[C@@H](Cc1ccc(O)cc1)C(=O)N[C@H](C(=O)N[C@@H](Cc1c[nH]cn1)C(=O)N1CCC[C@@H]1C(=O)N[C@@H](Cc1ccccc1)C(=O)O)C(C)C)C(C)C (H-[Sar]RVYVH[dP]F-OH)	–	–	–
16	CNCC(=O)N[C@@H](CCCN=C(N)N)C(=O)N[C@H](C(=O)N[C@@H](Cc1cc(I)c(N)c(I)c1)C(=O)N[C@H](C(=O)N[C@@H](Cc1c[nH]cn1)C(=O)N1CCC[C@@H]1C(=O)N[C@@H](Cc1ccccc1)C(=O)O)C(C)C)C(C)C	–	–	–
0.5	CNCC(=O)N[C@@H](CCCN=C(N)N)C(=O)N[C@H](C(=O)N[C@@H](Cc1ccc(S)cc1)C(=O)N[C@H](C(=O)N[C@@H](Cc1c[nH]cn1)C(=O)N1CCC[C@@H]1C(=O)N[C@@H](Cc1ccccc1)C(=O)O)C(C)C)C(C)C	–	–	–
18	CNCC(=O)N[C@@H](CCCN=C(N)N)C(=O)N[C@H](C(=O)N[C@@H](Cc1ccccc1)C(=O)N[C@H](C(=O)N[C@@H](Cc1c[nH]cn1)C(=O)N1CCC[C@@H]1C(=O)N[C@@H](Cc1ccccc1)C(=O)O)C(C)C)C(C)C	–	–	–
